KCNQ1 pot: potentiates or activates the human KCNQ1 potassium channel | CHO-K1 KCNQ1, thallium flux FluxOR fluorescence; stronger effect = higher value | P51787 | actives 0.35% (n = 310,000) | B-score at 10 µM;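 active = fluorescence ratio B-score, a plate-corrected score, at least three library SD, with initial intensity B-score within 5 SD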
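Medium – assay buffer, equal DMSO in all wells · Material – CHO-K1 cell line with stable KCNQ1 potassium channel expression · Signal – kinetic FluxOR thallium fluorescence, 10-s 1-Hz baseline, 110-s post-stimulus read · Compound – single concentration per compound, DMSO matched to controls · Schedule – 37 °C overnight plating, 90-min dark dye load, 20-min compound pretreatment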
KCNK9 inh: human KCNK9 channel inhibition; HEK293 KCNK9, FluxOR thallium flux fluorescence; stronger effect = lower value; actives 1.2% (n = 310,000); B-score at 10 µM;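 active = ratio B-score over 3 SD below the library mean, with starting fluorescence within 5 SD of its mean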;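 also: negative B-score means less thallium flux so channel inhibition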
KCNK3 block: human KCNK3 channel inhibition, primary screen; actives 0.84% (n = 340,000); AID 602410; B-score at 10 µM; O14649; CHO-KCNK3 thallium flux, FluxOR fluorescence; stronger effect = lower value;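 active = B-score under library mean minus 4 SD, starting fluorescence ratio at most library mean plus 5 SD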;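 also: more negative B-score means stronger inhibition of thallium flux through KCNK3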
KCNQ1 block: inhibitors of human KCNQ1 potassium channel. actives 1.3% (n = 310,000). AID 2642. P51787. B-score at 10 µM. CHO-K1 KCNQ1, FluxOR thallium flux fluorescence; stronger effect = higher value;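 active = compounds whose thallium flux B-score, printed positive for inhibition, exceeds three library SD while starting fluorescence stays within three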;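 also: channel opened by potassium depolarization with thallium stimulus after 20 min compound exposure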
hERG protect: hERG (human) protection from proarrhythmic block | activation (rescue from dofetilide block), less the hit threshold, % at 10 µM | actives 0.51% (n = 310,000) | Q12809 | CHO-hERG, FluxOR thallium flux, dofetilide IC70 present;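 active = activation above the mean of controls blocked by dofetilide plus 5 SD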;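 also: thallium influx through hERG after potassium depolarization seen as dye fluorescence rise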
Kir21 block: inhibitors of mouse Kir2.1 inward-rectifier potassium channel; P35561; AID 1672; actives 0.85% (n = 310,000); B-score at 10 µM; HEK293-Kir2.1, FluxOR thallium flux fluorescence; stronger effect = lower value;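 active = fluorescence ratio B-score at or below minus 3 SD of library scores, with starting-brightness B-score within 2 SD, cut at about -4.2 in these data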;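 also: channel flux triggered by added potassium and thallium sulfate stimulus; B-score of peak minus minimum fluorescence over baseline after thallium stimulus; more negative B-score means stronger Kir2.1 block with less thallium influx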
Large screens that a line does not name were inactive; ! = a repeat was not active. In the library only some 3.7% were active in any assay of this set; here they are far more common.

Cc1ccc(/C=C2\C(=O)NC(=S)N(c3ccc(F)cc3)C2=O)s1	hERG protect 11
CCn1c(O)c(C=Nc2ccc(N3CCOCC3)cc2)c(=O)n(CC)c1=S	KCNQ1 block 7
COc1ccc(C2CN(C)CC2C(=O)c2ccc(F)cc2)cc1Cl (stereo not given)	none
O=P1(N(CCCl)CCCl)NCCCO1 (stereo not given)	none
O=c1[nH]c(=S)n(CCC2=CCCCC2)c(O)c1C=NC1CCN(Cc2ccccc2)CC1	KCNQ1 block 7
CCn1c(O)c(C=Nc2ccc(N3CCOCC3)c(Br)c2)c(=O)n(CC)c1=S	none
Brc1ccc2c(c1)C(OC1CN3CCC1CC3)c1ccccc1CS2 (stereo not given)	Kir21 block -8.9
COc1cccc(NP(=O)(Oc2ccc(Cl)cc2)Oc2ccc(Cl)cc2)c1	KCNK9 inh -6.7
COc1ccc(CCNCc2cccn2C)cc1	none
Cc1cccc(NP(=O)(Oc2ccccc2F)Oc2ccccc2F)c1	KCNK9 inh -7.2
O=C(c1ccc2c(c1)OCO2)C1CCCN(Cc2ccc(F)c(F)c2)C1 (stereo not given)	none
Cc1cccc(-n2c(O)c(C)c(=O)[nH]c2=S)c1	none
COc1ccc(C(=O)C2CCCN(Cc3ccon3)C2)c(OC)c1 (stereo not given)	none
N#CC(C#N)=NNc1ccc(-n2ccc(C(F)(F)F)n2)cc1	KCNQ1 block 7, Kir21 block -6
CCCC1(CCO)C(=O)NC(=S)NC1=O	none (no result: KCNQ1 pot, KCNK9 inh, KCNQ1 block, hERG protect, Kir21 block)
COc1ccc(-[n+]2c(-c3ccccc3)cc(-c3ccccc3)cc2-c2ccccc2)cc1	KCNK9 inh -8.8, KCNQ1 block 6, Kir21 block -7.5 (no result: KCNK3 block)
Oc1ccc(-[n+]2c(-c3ccccc3)cc(-c3ccccc3)cc2-c2ccccc2)cc1	KCNK9 inh -7.3, KCNQ1 block 10, Kir21 block -10
C/C(=N\Nc1cccc2ccccc12)c1c(O)n(Cc2ccccc2)c(=O)[nH]c1=O	KCNK9 inh -7.2
CCCC(=O)N(C)C1=Nc2ccc(Cl)cc2C(c2ccccc2)=[N+]([O-])C1	none
O=C1c2ccccc2C2(c3ccc(Cl)cc3)NCCN12 (stereo not given)	hERG protect 4.8
Cn1cccc1CNCCc1ccccc1	hERG protect 6.4 (no result: KCNK3 block)
Cc1[nH]c2ccc(OC(F)(F)F)cc2c1CCNCc1cccc([N+](=O)[O-])c1	none
CCN(CC)c1ccc(N=Cc2c(O)n(-c3ccccc3)c(=O)[nH]c2=O)cc1	none
CC1CC(OP(O)(=S)c2ccc(N(C)C)cc2NC(=O)c2cccs2)CC(C)(C)C1 (stereo not given)	none
COc1ccc2c(c1)C(c1ccc(N(CCCl)CCCl)cc1)=NCC2	KCNK3 block -8.7 (no result: KCNQ1 pot, KCNK9 inh, KCNQ1 block, hERG protect, Kir21 block)
Oc1cc2c(cc1CN1CCN(c3ccc(F)cc3)CC1)OCO2	none
CCOc1cccc(CNCCc2c(C)[nH]c3ccc(OC(F)(F)F)cc23)c1O	KCNQ1 block 12, Kir21 block -13
CCCC(C)CC1(CCO)C(=O)NC(=S)NC1=O (stereo not given)	none (no result: KCNQ1 pot, KCNK9 inh, KCNQ1 block, hERG protect, Kir21 block)
COc1ccc(CCNCc2ccc(SC)cc2)cc1	Kir21 block -5.5 (no result: KCNK3 block)
C[C@]12C=CC(=O)C=C1CC[C@@H]1C2CC[C@]2(C)OC(=O)CCC12 (stereo not given in full)	none
O=[N+]([O-])c1ccc(-[n+]2c(-c3ccccc3)cc(-c3ccccc3)cc2-c2ccccc2)cc1	none
COc1ccc(SCC2CN(C)CCC2c2ccc(F)cc2)cc1 (stereo not given)	Kir21 block -4.8
CCOC(=O)C1CCN(C(C)C(=O)c2c[nH]c3ccccc23)CC1 (stereo not given)	none
Cc1cccc(OP(=O)(Oc2ccccc2)OC(c2ccccc2)C(F)(F)F)c1 (stereo not given)	KCNQ1 block 8
CC1=CC2/C=C(\C)CCC(O)C(O)/C=C/C(=O)C23C(=O)NC(CC(C)C)C3C1C (stereo not given)	KCNQ1 pot 10, Kir21 block -7.1
COc1ccc(Cn2c(O)c(/C=N/NC(=O)c3ccccc3)c(=O)[nH]c2=O)cc1	KCNQ1 block 7
Cc1[nH]c2ccc(OC(F)(F)F)cc2c1CCNCc1ccc(Cl)cc1	Kir21 block -7.2
CC1=C2[C@@H]3OC(=O)[C@H](C)C3CC[C@@]2(C)C=CC1=O (stereo not given in full)	none
Cc1nc2ccc(Cl)cc2c(=O)n1-c1cccc(Cl)c1	none
O=S(=O)(c1ccc(F)cc1)N1CCCC1c1cccnc1 (stereo not given)	none
CCc1ccc2c(CN3CC=C(c4ccccc4)CC3)cc(=O)oc2c1	none
COc1ccc(OCC#CCN2CCCCCC2)cc1	none
O=C(c1cccc(Cl)c1)C1CCCN(Cc2ccon2)C1 (stereo not given)	none
CN1CCN(c2nc3c(c(=O)[nH]2)CCC3)CC1	none
O=C(c1cc(C(=O)NCc2ccccc2)c(=O)n(Cc2ccccc2)c1)c1cc(Br)ccc1O	KCNQ1 block 6
N[C@@H](Cc1c[nH]c2ccccc12)c1nnc(SCc2ccc(Cl)cc2)o1	Kir21 block -5.2
CCCN1CCC(NC2CCC(O)CC2)CC1 (stereo not given)	none
Cc1ccc(OCC(=O)N2CCCC(N3CCN(c4ccc(F)cc4)CC3)C2)cc1 (stereo not given)	none
CCOC(=O)c1c(-n2c(C)cc(C=C3C(=O)NC(=S)NC3=O)c2C)sc2c1CCCC2	Kir21 block -4.8
CC1N=C(c2ccccc2Cl)c2cc(Br)ccc2NC1=O (stereo not given)	hERG protect 7.6
C[C@H]1CCCC(=O)CCC/C=C/c2cc(O)cc(O)c2C(=O)O1	Kir21 block -4.4
CCN(CC)c1ccc(N=Cc2c(O)n(Cc3ccccc3)c(=O)[nH]c2=O)cc1	KCNK9 inh -7.3!, KCNQ1 block 7!
CCOc1cc2c(cc1OCC)-n1cccc1C(c1cccc(OCC)c1O)NC2 (stereo not given)	none
O=c1oc2ccccc2c(O)c1[C@H]1c2ccc(O)cc2Oc2c1c(=O)oc1ccccc21	none
O=C1NC(=O)N(c2cccc(Cl)c2)C(=O)/C1=C\c1ccc(Sc2nc3ccccc3[nH]2)o1	Kir21 block -4.8
O=S(=O)(c1ccc(Cl)cc1)N1CCCCC1c1cccnc1 (stereo not given)	Kir21 block -9
C[C@H]1CCC/C=C/[C@@H]2C[C@H](O)C[C@H]2[C@H](O)/C=C/C(=O)O1	none (no result: KCNQ1 pot, KCNK9 inh, KCNQ1 block, hERG protect, Kir21 block)
O=S(=O)(c1ccc(F)cc1)N1CCCCC1c1cccnc1 (stereo not given)	Kir21 block -4.9
O=C1Nc2ccc(Br)cc2C(c2ccccc2Cl)=NC1O (stereo not given)	none
Cc1nc2ccc(Br)cc2c(=O)n1-c1ccc([N+](=O)[O-])c(C(F)(F)F)c1	none

Screening results as filed in PubChem.
